Data on 24 compounds can be found in ChEMBL document CHEMBL4390700, “Design, synthesis and antitumour and anti-angiogenesis evaluation of 22 moscatilin derivatives” (Bioorg Med Chem, 2019).

Assay [1] concerns A549. The experiment in a line: Antiproliferative activity against human A549 cells incubated for 72 hrs by MTT assay. As to conditions: A549, 72 h. The format is functional, cell-based. The essentials: (§1)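 5×10³ cells per well preincubated 12 h at 37 °C, 5% CO₂. Medium replaced with fresh medium containing compound at various concentrations, DMSO ≤0.1%, for 72 h at 37 °C. MTT 0.5 mg/mL final added for 2 h; formazan dissolved in DMSO, A570 read; viability expressed relative to untreated cells.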

For assay [2], the system named is MDA-MB-231. The assay can be described thus: Antiproliferative activity against human MDA-MB-231 cells incubated for 72 hrs by MTT assay. The format is functional, cell-based. As to conditions: MDA-MB-231, 72 h. The essentials:
as §1

The test system of assay [3] is HCT-116. The assay can be described thus: Antiproliferative activity against human HCT116 cells incubated for 72 hrs by MTT assay. The format is functional, cell-based. As to conditions: HCT-116, 72 h. The essentials: as §1
Assay [4] relates to HepG2. The experiment in a line: Antiproliferative activity against human HepG2 cells incubated for 72 hrs by MTT assay. As to conditions: HepG2, 72 h. The format is functional, cell-based. The essentials: as §1
The subject of assay [5] is MKN-45. The assay can be described thus: Antiproliferative activity against human MKN45 cells incubated for 72 hrs by MTT assay. The format is functional, cell-based. The conditions noted are these: MKN-45, 72 h. The essentials: as §1
For assay [6], the species on record is Danio rerio. The experiment in a line: Anti-angiogenic activity in zebrafish-guided angiogenesis model assessed as reduction in inter-segmental blood vessels measured at 72 hpf by fluorescence microscopy. The format is functional. The essentials:
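Tg(fli-1:EGFP) zebrafish embryos, dechorionated at 24 hpf, 20 per group, kept in embryo water containing compound at 28.5 °C for a further 48 h. All compounds screened first at 50 μM; active ones titrated for minimum effective dose. At 72 hpf embryos anesthetized in 0.016% tricaine and intersegmental vessels imaged by fluorescence microscopy. SU5416 positive control.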

Assay [7] deals with HCT-116. The assay can be described thus: Induction of apoptosis in human HCT116 cells assessed as late apoptotic cells level at 1 uM incubated for 48 hrs by Annexin V-FITC and propidium iodide staining based flow cytometry. The format is functional. The essentials: (§2)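 HCT116 seeded 2 × 10⁵ cells/well, adhered overnight, then exposed to compound for 48 h. Annexin V-FITC/PI double staining, read by flow cytometry. Early apoptotic cells counted as Annexin V+/PI− (lower right quadrant), late apoptotic as Annexin V+/PI+ (upper right). Culture at 37 °C, 5% CO₂, medium with 10% FBS and penicillin/streptomycin, DMSO ≤0.1%.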

The subject of assay [8] is HCT-116. The assay can be described thus: Induction of apoptosis in human HCT116 cells assessed as early apoptotic cells level at 1 uM incubated for 48 hrs by Annexin V-FITC and propidium iodide staining based flow cytometry. The format is functional. The essentials:
as §2

As for `COc1cc(CCc2ccccc2F)cc(OC)c1O`, the IC50 was greater than 25 µM in assay [1]; 9.22 µM in assay [2]; 0.88 µM in assay [3]; 1.03 µM in assay [4]; greater than 25 µM in assay [5]. The MED in assay [6] is 10 to 15 µM.

With `COc1cc(CCc2ccc(Cl)c(Cl)c2)cc(OC)c1O`, the IC50 in assay [1] worked out at 13.4 µM; in assay [2], 2.52 µM; in assay [3] it was 1.86 µM; in assay [4], 16.1 µM; in assay [5], 20.6 µM. Besides, in assay [6], the MED fell in the range of 20 to 25 µM.

`COc1cc(CCc2ccc(Cl)cc2Cl)cc(OC)c1O`: the 50% inhibitory concentration (IC50) is 3.84 µM in assay [1]; greater than 25 µM in assay [2]; 2.98 µM in assay [3]; 6.74 µM in assay [4]; 4.46 µM in assay [5]. For the same compound, the MED in assay [6] is 5 to 10 µM.

For the compound `COc1cc(CCc2cccc(Cl)c2Cl)cc(OC)c1O`, the IC50 in assay [1] turned out to be 3.99 µM; in assay [2] it was 6.87 µM; in assay [3], 8.78 µM; in assay [4], 4.77 µM; in assay [5], 0.011 µM. Besides, the MED in assay [6] fell in the range of 5 to 10 µM.

Consider `COc1ccc(CCc2ccccn2)cc1OC`, for which the half-maximal inhibitory concentration (IC50) in assay [1] is greater than 25 µM; in assay [2] it was 10.5 µM; in assay [3] it was 0.93 µM; in assay [4], 13.8 µM; in assay [5], 11.1 µM. Besides, in assay [6], the MED is greater than 50 µM.

Take `COc1ccc(CCc2ccc(F)cc2)cc1OC`: the IC50 in assay [1] is greater than 25 µM; in assay [2] it was 0.92 µM; in assay [3], 7.89 µM; in assay [4], greater than 25 µM; in assay [5], 3.98 µM. Also, the MED in assay [6] was greater than 50 µM.

On to `COc1cc(CCc2ccncc2)cc(OC)c1O`, for which the IC50 in assay [1] was greater than 25 µM; in assay [2] it was 6.3 µM; in assay [3], 3.74 µM; in assay [4], 2.17 µM; in assay [5], 3.81 µM. Moreover, the MED in assay [6] was greater than 50 µM.

Turning to `COc1ccc(CCc2ccc(OC)c(OC)c2)cc1O`, the IC50 in assay [1] was 4.79 µM; in assay [2], 0.081 µM; in assay [3], 5.26 µM; in assay [4], 4.05 µM; in assay [5] it was greater than 25 µM. For the same compound, the MED in assay [6] was in the range of 40 to 50 µM.

As to `COc1cc(CCc2ccc(Br)cc2)cc(OC)c1O`, the 50% inhibitory concentration (IC50) in assay [1] was greater than 25 µM; in assay [2], greater than 25 µM; in assay [3] it was 15.8 µM; in assay [4], 8.49 µM; in assay [5] it was 1.49 µM. The MED in assay [6] fell in the range of 2.5 to 5 µM.

On to `COc1cc(CCc2ccc([N+](=O)[O-])cc2)cc(OC)c1O`, for which the IC50 was found to be 9.13 µM in assay [1]; 8.05 µM in assay [2]; 3.16 µM in assay [3]; 11 µM in assay [4]; 15.4 µM in assay [5].

In the case of `COc1cc(CCc2cc(OC)c(O)c(OC)c2)ccc1O` [MOSCATILIN], the concentration for half-maximal inhibition (IC50) in assay [1] was 2.1 µM; in assay [2], 0.082 µM; in assay [3] it was 2.29 µM; in assay [4], 3.76 µM; in assay [5] it was 3.51 µM. In addition, the MED in assay [6] is 2.5 to 5 µM.

With `COc1ccc(CCc2ccccc2Cl)cc1OC`, the IC50 in assay [1] was greater than 25 µM; in assay [2], greater than 25 µM; in assay [3], 6.16 µM; in assay [4] it was 4.93 µM; in assay [5], 2.04 µM. Further, the MED in assay [6] lay in the range of 20 to 25 µM.

As for `COc1cc(CCc2ccc(OC)c(OC)c2)ccc1O`, the half-inhibitory concentration (IC50) in assay [1] is 3.64 µM; in assay [2], 1.64 µM; in assay [3] it was 2.69 µM; in assay [4], 2.27 µM; in assay [5], 2.06 µM. In addition, the MED in assay [6] was greater than 50 µM.

As to `COc1cc(CCc2ccc(F)cc2)cc(OC)c1O`, the IC50 in assay [1] was 4.15 µM; in assay [2], greater than 25 µM; in assay [3], 1.19 µM; in assay [4], 5.47 µM; in assay [5], 10.7 µM. In addition, the MED in assay [6] is greater than 50 µM.

In the case of `COc1ccc(CCc2ccccc2)cc1OC`, the IC50 in assay [1] was greater than 25 µM; in assay [2], greater than 25 µM; in assay [3] it was 2.56 µM; in assay [4], 2.08 µM; in assay [5], 21.9 µM. For the same compound, the MED in assay [6] is greater than 50 µM.

Turning to `COc1ccc(CCc2ccc([N+](=O)[O-])cc2)cc1OC`, the half-maximal inhibitory concentration (IC50) in assay [1] is greater than 25 µM; in assay [2] it was greater than 25 µM; in assay [3], 5.97 µM; in assay [4], 1.6 µM; in assay [5], 13.7 µM. For the same compound, the MED in assay [6] is greater than 50 µM.

Consider `Cc1cc(C)c(/C=C2\C(=O)Nc3ccccc32)[nH]1` [SEMAXANIB], for which the MED in assay [6] lay in the range of 1.25 to 2.5 µM.

Turning to `CC(C)=CCC[C@]1(C)C=Cc2c(O)c3c(c(CC=C(C)C)c2O1)O[C@]12C(=C[C@@H]4C[C@H]1C(C)(C)O[C@@]2(C/C=C(/C)C(=O)O)C4=O)C3=O` [GAMBOGIC ACID], the Activity is recorded as 31.8% in assay [7] and 33% in assay [8]. Also, the IC50 came out at 1.47 µM in assay [1]; 1.33 µM in assay [2]; 3.11 µM in assay [3]; 2.36 µM in assay [4]; 4.27 µM in assay [5].

Consider `COc1ccccc1CCc1cc(OC)c(O)c(OC)c1`, for which the 50% inhibitory concentration (IC50) in assay [1] was 1.74 µM; in assay [2], greater than 25 µM; in assay [3] it was 14.5 µM; in assay [4], 2.48 µM; in assay [5], 2.48 µM. Further, in assay [6], the MED lay within 1.25 to 2.5 µM.

`COc1cc(CCc2cccc(F)c2)cc(OC)c1O`: the IC50 in assay [1] is 2.24 µM; in assay [2], greater than 25 µM; in assay [3], 7.57 µM; in assay [4], 12.4 µM; in assay [5], 2.97 µM. The MED in assay [6] was 15 to 20 µM.

`COc1cc(CCc2ccccn2)cc(OC)c1O`: the 50% inhibitory concentration (IC50) in assay [1] is greater than 25 µM; in assay [2], greater than 25 µM; in assay [3] it was 3.06 µM; in assay [4], 4.84 µM; in assay [5], 0.66 µM. Besides, the MED in assay [6] is 25 to 50 µM.

In the case of `COc1cc(CCc2ccccc2)cc(OC)c1O`, the IC50 was 10.9 µM in assay [1]; greater than 25 µM in assay [2]; 0.53 µM in assay [3]; 7.83 µM in assay [4]; 1.04 µM in assay [5]. Moreover, the MED in assay [6] lay in the range of 20 to 25 µM.

Take `COc1cc(CCc2ccc(Cl)cc2)cc(OC)c1O`: the IC50 in assay [1] was 22.9 µM; in assay [2] it was greater than 25 µM; in assay [3], 0.33 µM; in assay [4], 8.78 µM; in assay [5], 0.74 µM. Also, the MED in assay [6] was greater than 50 µM.

As to `COc1ccc(CCc2ccc(Cl)cc2)cc1OC`, the concentration for half-maximal inhibition (IC50) in assay [1] was greater than 25 µM; in assay [2], 1.25 µM; in assay [3] it was 0.52 µM; in assay [4] it was 0.74 µM; in assay [5] it was 1.52 µM. In assay [6], the MED was greater than 50 µM.
